Experimental findings from ChEMBL document CHEMBL1125882, “The agonist pharmacophore of the benzodiazepine receptor. Synthesis of a selective anticonvulsant/anxiolytic” (J Med Chem, 1991) are described below.

Assay [1] relates to Mus musculus. The experiment in a line: Number of mice impaired to that of number of mice tested at 20 mg/kg; 0/10. Type of assay: functional.
The subject of assay [2] is Mus musculus. Kind of assay: Number of mice impaired to that of number of mice tested at 10 mg/kg; 0/10. Type of assay: functional.
Assay [3] has as its system Mus musculus. The experiment in a line: Tested for inhibition of pentylenetetrazole (PTZ = 80 mg/kg (ip)) induced seizures in mice at a dose of 0.5-40 mg/kg i.p. Type of assay: functional. Particulars: route intraperitoneal. The gist of the method: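 Mice pretreated ip with drug (0.5-40 mg/kg); 15 min later pentylenetetrazole 80 mg/kg ip. Tonic and/or clonic seizures were scored over the next 15 min. 5-14 mice per dose point; ED50 taken from the dose-response curve.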

The subject of assay [4] is Mus musculus. Kind of assay: Effects on Diazepam-Induced Myorelaxation in mice was determined at 20 mg/kg. Format: functional.
The test system of assay [5] is Mus musculus. The experiment in a line: Effects on Diazepam-Induced Myorelaxation in mice was determined at 10 mg/kg. Format: functional.
Assay [6] deals with GABA-A receptor; anion channel. The experiment in a line: Effect on [3H]flunitrazepam binding to Benzodiazepine receptor. Type of assay: protein-complex assay, Rattus norvegicus.
Assay [7] has as its system Mus musculus. The experiment in a line: Effects on Diazepam-Induced Myorelaxation in mice was determined when administered along with compound 1 at 20 mg/kg. Type of assay: functional.
For assay [8], the species on record is Mus musculus. The experiment in a line: Effects on Diazepam-Induced Myorelaxation in mice was determined. Format: functional.
Assay [9] deals with Mus musculus. Kind of assay: Effects on Diazepam-Induced Myorelaxation in mice was determined when administered along with compound 1 at 10 mg/kg. Type of assay: functional.

On to `CCCOc1ccc2[nH]c3cnc(C(=O)OCC)c(COC)c3c2c1`, for which the Activity in the assay on Mus musculus [1] and with Mus musculus [2] was 0 each time. For the same compound, the 50% effect level in the assay on Mus musculus [3] (ED50) was put at a dose of 1.6 mg/kg. The Impaired with Mus musculus [4] and in the assay with Mus musculus [5] was 0% each time. In assay [6], the half-inhibitory concentration (IC50) was determined as 8 nM.

Regarding `CN1C(=O)CN=C(c2ccccc2)c2cc(Cl)ccc21` [DIAZEPAM], the Impaired in the assay with Mus musculus [7] is on record as 0%; in the assay filed under Mus musculus [8], 100%; in the assay on Mus musculus [9], 50%.
